Legend:
[1] = test system: P388; experiment: The compound was tested for the cytotoxic activity against murine leukemia cells (P388); assay type: functional, cell-based; conditions: Mus musculus
Outline: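 The murine leukemia P388 cell line was used. Cytotoxicity was read out by a colorimetric tetrazolium–formazan assay.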

[2] = test system: MKN-45; experiment: Tested for cytotoxic activity against human stomach cancer cells (MKN-45); assay type: functional, cell-based
Outline: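 The human stomach cancer MKN-45 cell line was used. Cytotoxicity was read out by a colorimetric tetrazolium–formazan assay and by sulforhodamine B dye staining.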

[3] = molecular target: Protein kinase C (PKC); experiment: Inhibitory effect on protein kinase C using histone II-As as substrate; assay type: protein assay
[4] = molecular target: T1, DNA topoisomerase 1 (Homo sapiens, UniProt P11387); experiment: Inhibitory effect on topoisomerase-1 mediated DNA cleavage using supercoiled pBR322 plasmid DNA; assay type: functional
T1 sequence (P11387 whole entry): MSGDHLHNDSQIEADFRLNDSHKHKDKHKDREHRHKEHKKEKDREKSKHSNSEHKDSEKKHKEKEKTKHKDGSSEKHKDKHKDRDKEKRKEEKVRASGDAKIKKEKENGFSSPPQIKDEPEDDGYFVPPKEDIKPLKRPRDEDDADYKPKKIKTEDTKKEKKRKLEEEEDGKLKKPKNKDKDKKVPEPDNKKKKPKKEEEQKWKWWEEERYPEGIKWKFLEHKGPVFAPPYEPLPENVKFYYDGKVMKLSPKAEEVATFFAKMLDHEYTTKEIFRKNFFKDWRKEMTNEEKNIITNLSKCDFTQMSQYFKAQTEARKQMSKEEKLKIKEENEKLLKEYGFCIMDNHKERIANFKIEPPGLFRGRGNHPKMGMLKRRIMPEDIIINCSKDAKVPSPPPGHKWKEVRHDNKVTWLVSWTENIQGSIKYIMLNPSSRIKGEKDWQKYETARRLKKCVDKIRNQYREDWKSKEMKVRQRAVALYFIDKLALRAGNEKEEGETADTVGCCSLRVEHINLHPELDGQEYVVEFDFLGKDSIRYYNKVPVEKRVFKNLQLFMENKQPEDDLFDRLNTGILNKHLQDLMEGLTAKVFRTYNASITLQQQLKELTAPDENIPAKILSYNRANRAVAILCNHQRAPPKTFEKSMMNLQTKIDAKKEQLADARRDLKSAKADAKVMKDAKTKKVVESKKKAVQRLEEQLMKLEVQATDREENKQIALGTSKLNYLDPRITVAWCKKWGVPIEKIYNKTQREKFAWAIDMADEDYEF

[5] = molecular target: DNA topoisomerase II (Homo sapiens, UniProt P11388+Q02880); experiment: Tested for inhibitory effect on topoisomerase-2 mediated DNA cleavage using super coiled pBR322 plasmid DNA; assay type: functional
[6] = test system: P388; experiment: Compound was tested for the effect on the formation of protein-DNA complex in P388 cells investigated by the K+/SDS method; assay type: functional, Mus musculus
Outline: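 Formation of topoisomerase–DNA (protein–DNA) complexes was measured in murine leukemia P388 cells by K+/SDS precipitation. Activity was reported as EC200.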

[7] = test system: MKN-45; experiment: Ratio of compound toxicity to that of anticancer activity against human stomach cancer cells MKN-45 in mice; assay type: functional
Outline: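 MKN-45 human stomach cancer cells were implanted subcutaneously in a side flank of nude mice. Dosing began once tumors reached 0.2 cm³ or larger and was given intravenously five times per week for 2 weeks. GID75 is the approximate dose giving 75% tumor growth inhibition. LD10 is the approximate 10% lethal dose on the same schedule. Safety margin is LD10/GID75.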

[8] = organism: Mus sp.; experiment: Tested for toxicity in mice; assay type: organism-based; conditions: in vivo
Outline: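 Nude mice bearing subcutaneous MKN-45 human stomach cancer flank xenografts; dosing intravenous five times/week for 2 weeks, starting once tumors reached 0.2 cm³ or larger. Toxicity expressed as LD₁₀, the approximate dose lethal to 10% of animals on this schedule.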

[9] = test system: MKN-45; experiment: Inhibitory activity against human stomach cancer cells MKN-45 in nude mice after intravenous dose

Structure (SMILES) | IC50 [1] [nM] | IC50 [2] [nM] | IC50 [3] [nM] | EC50 [4] [nM] | EC50 [5] [nM] | EC200 [6] [nM] | Saftey margin [7] | LD10 [8] [mg m**-2] | GID75 [9] [mg m**-2]
O=C1c2c(c3c4ccc(O)cc4n([C@@H]4OC[C@@H](O)[C@H]4O)c3c3[nH]c4cc(O)ccc4c23)C(=O)N1NC(CO)CO | 2.4 | 37 | 12000 | 40 | – | – | – | – | –
O=C1c2c(c3c4ccc(O)cc4n([C@H]4O[C@H](CO)[C@H](O)[C@H]4O)c3c3[nH]c4cc(O)ccc4c23)C(=O)N1NC(CO)CO | 12 | 68 | > 200000 | 17 | > 50000 | 400 | – | – | –
O=C1c2c(c3c4ccc(O)cc4n([C@H]4O[C@H](CO)[C@@H](O)[C@H](O)[C@H]4O)c3c3[nH]c4cc(O)ccc4c23)C(=O)N1NC(CO)CO | 19 | 8.5 | 23000 | 300 | > 50000 | 450 | 1.5 | 170 | 110
O=C1c2c(c3c4ccc(O)cc4n([C@@H]4O[C@@H](C(O)CO)[C@@H](O)[C@H]4O)c3c3[nH]c4cc(O)ccc4c23)C(=O)N1NC(CO)CO (some centres not stated) | 14 | 29 | > 200000 | 20 | > 50000 | 1700 | – | – | –
O=C1c2c(c3c4ccc(O)cc4n([C@@H]4O[C@H](C(O)CO)[C@@H](O)[C@H]4O)c3c3[nH]c4cc(O)ccc4c23)C(=O)N1NC(CO)CO (some centres not stated) | 17 | 70 | > 200000 | 42 | > 50000 | 2000 | 1.4 | 370 | 260
O=C1c2c(c3c4ccc(O)cc4n([C@H]4O[C@H](CO)[C@@H](O)[C@H](O)[C@@H]4O)c3c3[nH]c4cc(O)ccc4c23)C(=O)N1NC(CO)CO | 15 | 23 | 50000 | 80 | > 50000 | 930 | – | – | –
O=C1c2c(c3c4ccc(O)cc4n([C@H]4O[C@H](CO)[C@@H](O)[C@@H](O)[C@H]4O)c3c3[nH]c4cc(O)ccc4c23)C(=O)N1NC(CO)CO | 18 | 20 | 72000 | 26 | – | 1600 | – | – | –
O=C1c2c(c3c4ccc(O)cc4n([C@@H]4O[C@H](CO)[C@@H](O)[C@H](O)[C@@H]4O)c3c3[nH]c4cc(O)ccc4c23)C(=O)N1NC(CO)CO | 36 | 63 | 20000 | 230 | > 50000 | >10000 | – | – | –
O=C1c2c(c3c4ccc(O)cc4n([C@@H]4C[C@@H](O)[C@H](O)[C@@H](CO)O4)c3c3[nH]c4cc(O)ccc4c23)C(=O)N1NC(CO)CO | 16 | 33 | 150000 | 130 | > 50000 | 1200 | – | – | –
O=C1c2c(c3c4ccc(O)cc4n([C@H]4O[C@H](CO)[C@@H](O)[C@@H]4O)c3c3[nH]c4cc(O)ccc4c23)C(=O)N1NC(CO)CO | 8.5 | 43 | > 200000 | 100 | > 50000 | 2600 | – | – | –
O=C1c2c(c3c4ccc(O)cc4n([C@@H]4O[C@H](CO)[C@@H](O)[C@@H](O)[C@H]4O)c3c3[nH]c4cc(O)ccc4c23)C(=O)N1NC(CO)CO | 13 | 33 | 17000 | 26 | > 50000 | 160 | 2.3 | 990 | 440
O=C1c2c(c3c4ccc(O)cc4n([C@@H]4O[C@H](CO)[C@@H](O)[C@@H]4O)c3c3[nH]c4cc(O)ccc4c23)C(=O)N1NC(CO)CO | 5.3 | 93 | 120000 | 32 | > 50000 | 430 | – | – | –
O=C1c2c(c3c4ccc(O)cc4n([C@H]4C[C@@H](O)[C@H](O)[C@@H](CO)O4)c3c3[nH]c4cc(O)ccc4c23)C(=O)N1NC(CO)CO | 5.6 | 42 | 130000 | 240 | > 50000 | 3000 | – | – | –
O=C1c2c(c3c4ccc(O)cc4n([C@@H]4OC[C@@H](O)[C@H](O)[C@H]4O)c3c3[nH]c4cc(O)ccc4c23)C(=O)N1NC(CO)CO | 3.8 | 50 | > 200000 | 100 | > 50000 | 300 | – | – | –
C[C@H]1O[C@@H](n2c3cc(O)ccc3c3c4c(c5c6ccc(O)cc6[nH]c5c32)C(=O)N(NC(CO)CO)C4=O)[C@H](O)[C@@H](O)[C@@H]1O | 3 | 38 | 60000 | 140 | > 50000 | 6500 | – | – | –
O=C1c2c(c3c4ccc(O)cc4n([C@@H]4O[C@H](CO)[C@@H](O)[C@H]4O)c3c3[nH]c4cc(O)ccc4c23)C(=O)N1NC(CO)CO | 1.8 | 50 | 20000 | 8 | > 50000 | 32 | 2 | 570 | 290
O=C1c2c(c3c4ccc(O)cc4n([C@H]4C[C@H](O)[C@@H](CO)O4)c3c3[nH]c4cc(O)ccc4c23)C(=O)N1NC(CO)CO | 4.4 | 45 | 3000 | 25 | > 50000 | 170 | – | – | –
O=C1c2c(c3c4ccc(O)cc4n([C@@H]4O[C@H](CO)[C@H](O)[C@H](O)[C@H]4O)c3c3[nH]c4cc(O)ccc4c23)C(=O)N1NC(CO)CO | 7.1 | 9.3 | > 200000 | 140 | – | >10000 | – | – | –
O=C1c2c(c3c4ccc(O)cc4n([C@@H]4O[C@H](CO)[C@@H](O[C@H]5O[C@H](CO)[C@@H](O)[C@H](O)[C@H]5O)[C@H](O)[C@H]4O)c3c3[nH]c4cc(O)ccc4c23)C(=O)N1NC(CO)CO | 3.5 | 73 | > 200000 | > 3000 | > 50000 | >10000 | – | – | –

Source: ChEMBL document CHEMBL1133404, “Synthesis and biological activities of NB-506 analogues modified at the glucose group” (Bioorg Med Chem Lett, 2000)
